The values below come from ChEMBL document CHEMBL1131468, “Rigid phencyclidine analogues. Binding to the phencyclidine and sigma 1 receptors” (J Med Chem, 1998).

Experiment [1] has as its target Sigma non-opioid intracellular receptor 1 (Rattus norvegicus, UniProt Q9R0C9). Kind of experiment: Inhibition of [3H]NANM binding to sigma receptor obtained from tissue homogenate preparation of fresh whole rat brain minus cerebellum. The class given is tissue-based. In short, it runs like this: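 Radioligand displacement in homogenate of fresh whole rat brain minus cerebellum. The PCP site was labelled with [3H]TCP and the sigma site with [3H]NANM. IC50 values were read from inhibition curves and converted to Ki with the Cheng-Prusoff equation. Experiments were run in triplicate and reported as mean ± standard deviation of three experiments.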

The nature of experiment [2]: Inhibition of [3H]-TCP binding to PCP receptor obtained from tissue homogenate preparation of fresh whole rat brain minus cerebellum.

Molecules are shown by their SMILES.

Sequence of Sigma non-opioid intracellular receptor 1 (Q9R0C9 whole entry): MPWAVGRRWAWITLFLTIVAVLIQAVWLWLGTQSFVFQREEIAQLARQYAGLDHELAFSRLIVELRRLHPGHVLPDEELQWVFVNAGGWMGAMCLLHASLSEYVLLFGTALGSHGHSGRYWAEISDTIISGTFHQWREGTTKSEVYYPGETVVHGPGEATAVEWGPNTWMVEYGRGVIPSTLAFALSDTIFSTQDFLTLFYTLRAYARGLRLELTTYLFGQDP

One may read the IC50 as the concentration that inhibits the measured activity by half. The low end stands for greater potency, the high end for weaker potency. Regarding `c1ccc2c(c1)C1CCCCC21N1CCCCC1` (stereo not given), the IC50 in experiment [1] is 330 nM.

`c1ccc2c(c1)C1CCC2(N2CCCCC2)C1` (stereo not given) returned a 50% inhibitory concentration (IC50) in experiment [1] of 365 nM. This IC50 and that of the molecule before are within 1.5-fold of each other. As to `c1ccc2c(c1)C1CCC2(N2CCCCC2)CC1`, the IC50 in experiment [1] was found to be 319 nM. The molecule `c1ccc(C2(N3CCCCC3)CCCCC2)cc1` [PHENCYCLIDINE] returned a 50% inhibitory concentration (IC50) in experiment [2] of 91 nM. `O=C(OCCN1CCOCC1)C1(c2ccccc2)CCCCC1`: the IC50 in experiment [1] is 44 nM.
